IC50 data for seven compounds are collected here from ChEMBL document CHEMBL4002556, “Acetophenone Monomers from Acronychia trifoliolata” (J Nat Prod, 2016).

Broadly, the pIC50 is the negative decadic logarithm of the IC50, by convention in mol/L.

pIC50: −log10 of the molar value.

Common to all, as to format: functional, cell-based
The test system of one experiment is A549. In words: Cytotoxicity against human A549 cells assessed as growth inhibition after 48 hrs by SRB assay. The note with it: A549, 48 h. The method, boiled down:
(§1)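 Sulforhodamine B (SRB) read-out of antiproliferative effect. IC50 is the concentration giving 50% reduction relative to untreated cells, determined separately for each cell line.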

The test system of another experiment is KB. In words: Cytotoxicity against human KB cells assessed as growth inhibition after 48 hrs by SRB assay. The method, boiled down:
as §1
For orientation: The SRB assay estimates cell density from bound dye.

Experiment [1] is described as follows: Cytotoxicity against human KBVIN cells assessed as growth inhibition after 48 hrs by SRB assay. An outline of the steps: as §1
The test system of the next experiment is MDA-MB-231. In words: Cytotoxicity against human MDA-MB-231 cells assessed as growth inhibition after 48 hrs by SRB assay. The following applies: MDA-MB-231, 48 h. The method, boiled down: as §1
A further experiment deals with MCF7. In words: Cytotoxicity against human MCF7 cells assessed as growth inhibition after 48 hrs by SRB assay. The note with it: MCF7, 48 h.

Regarding `COc1c2c(c(CC=C(C)C)c(O)c1C(C)=O)OC(C(C)(C)O)C2` (stereo not drawn), the pIC50 (in the experiment with A549; in the experiment with KB; in experiment [1]; in the experiment with MDA-MB-231; in the experiment with MCF7) was < 4.40 throughout.

For `COc1c(CC=C(C)C)c(O)c2c(c1C(C)=O)OC(C)(C)C(O)C2` (stereo not drawn), the negative-log IC50 (pIC50) (in the experiment with A549; with KB; in experiment [1]; with MDA-MB-231; with MCF7) was < 4.40 throughout.

With `COc1c2c(c(CC=C(C)C)c(O)c1C(C)=O)OC(C)(C)C(O)C2` (stereo not drawn), the pIC50 with A549 is 4.58; in the experiment with KB, 4.59; in experiment [1] it was 4.72; in the experiment with MDA-MB-231, < 4.40; with MCF7, 4.51.

On to `COc1c2c(c(CCC(C)C)c(O)c1C(C)=O)OC(C)(C)C(O)C2` (stereo not drawn), for which the pIC50 is 4.70 in the experiment on A549; 4.69 in the experiment with KB; 4.79 in experiment [1]; 4.65 with MDA-MB-231; 4.71 in the experiment on MCF7.

In the case of `COc1c(CC=C(C)C)c2c(c(O)c1C(C)=O)CC(O)C(C)(C)O2` (stereo not drawn), the pIC50 is < 4.40 with A549; 4.41 with KB; 4.40 in experiment [1]; < 4.40 in the experiment on MDA-MB-231; < 4.40 in the experiment on MCF7.

Take `COc1c(CC=C(C)C)c2c(c(O)c1C(C)=O)CC(C(C)(C)O)O2` (stereo not drawn): the pIC50 (in the experiment on A549; in the experiment on KB; in experiment [1]; with MDA-MB-231; in the experiment with MCF7) was < 4.40 in each case.

As for `CC(=O)O[C@H]1C(=O)[C@@]2(C)[C@H]([C@H](OC(=O)c3ccccc3)[C@]3(O)C[C@H](OC(=O)[C@H](O)[C@@H](NC(=O)c4ccccc4)c4ccccc4)C(C)=C1C3(C)C)[C@]1(OC(C)=O)CO[C@@H]1C[C@@H]2O` [PACLITAXEL], the results for the pIC50 (in the experiment with A549; in the experiment with KB; in experiment [1]) were 9.00, 9.10 and 5.72, respectively.
